In test [1] the test system is MCF7 (breast cancer cell lines). Kind of test: In vitro cell antiproliferative test. It is filed as cell-based, human. Conditions: MCF7, 200 µg/mL, 48 hours. The method, boiled down: (§1)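 Cells grown in DMEM with 10% heat-inactivated FBS and penicillin-streptomycin, detached with trypsin-EDTA, and counted by trypan blue. Plated at 10 × 10³ cells/well and allowed to attach for 24 h at 37°C, 5% CO2. Exposed 48 h to isolated compounds at 1.8–200 µg/mL final, in triplicate. MTT added at 1 mg/mL final for 4 h, formazan dissolved in DMSO, and A570 read. Survival calculated as a percentage of untreated wells.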

In test [2] the test system is 3T3 (non-cancer immortal cell lines). As to the kind of experiment: In vitro cell antiproliferative test. It is filed as cell-based. The following applies: 3T3, 200 µg/mL, 48 hours. The method, boiled down:
as §1

Test [3] can be described thus: Hydroxyl radical scavenging activity. Conditions: 5 minutes, 560 nm; standard ascorbic acid.

As to `CC(C)=CCc1c(O)cc(O)cc1-c1cc2ccc(O)c(CC=C(C)C)c2o1` [Cathafuran B, cathafuran B], the “% of cell survival” value was 8.89% in test [1] and 20.58% in test [2].

Consider `C[C@H]1[C@H](C)CC[C@]2(C(=O)O)CC[C@]3(C)C(=CC[C@@H]4[C@@]5(C)CC[C@H](O)C(C)(C)[C@@H]5CC[C@]43C)[C@H]12` [Ursolic acid, ursolic acid], for which the “% of cell survival” value in test [1] is on record as 8.46%; in test [2], 17.58%.

Consider `O=C1O[C@H]([C@@H](O)CO)C(O)=C1O` [ascorbic acid], for which the “Hydroxyl radical scavenging EC50” value in test [3] was 6.58 µg/mL.

As to `Oc1cc(O)cc(-c2cc3ccc(O)cc3o2)c1` [Moracin M], the “% of cell survival” value in test [1] is recorded as 16.09%; in test [2], 21.6%.

Source of the values: article PMC8314033 (BioImpacts : BI, 2020).
